Measured values published in ChEMBL document CHEMBL1156121, “Synthesis and antioxidant properties of some novel 5H-dibenz[b,f]azepine derivatives in different in vitro model systems” (Eur J Med Chem, 2010).
Activity calls are given as the source filed them. The rule behind the calls is not given here.

Experiments:
[1] = test system: Radical scavenging activity; experiment: Antioxidant activity assessed as DPPH radical scavenging activity; assay type: functional
How it was run: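 Ethanolic compound solutions (10, 25, 50, 100, 200, 500) were mixed with 0.1 mM DPPH in ethanol (4 mL to 1 mL sample) and kept in the dark at room temperature for 20 min. A517 was compared with a compound-free blank, giving % inhibition = (A0−A1)/A0×100. IC50 was read from the plot of % scavenging against concentration.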

[2] = test system: Blood; experiment: Antioxidant activity against copper-induced low density lipoprotein oxidation in human blood assessed as malonoldehyde formation at 10 uM after 2 hrs by thiobarbituric acid method; assay type: functional
How it was run: (§1)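 Human LDL isolated from fasting volunteers' plasma by ultracentrifugation, then dialysed against PBS pH 7.4 (0.1 mg LDL protein/mL). Compounds at 10 and 25 were incubated with LDL and 40 µL of 2 mM CuSO4 in 50 mM phosphate buffer pH 7.4 at 37 °C. Controls were run without compound and without copper. Aliquots taken at 2, 4 and 6 h were heated with TBA/TCA at 95 °C for 45 min. TBARS (MDA) was read at 532 nm.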

[3] = Antioxidant activity against lipid peroxidation at 50 uM by beta-carotene linoleate method; assay type: functional
How it was run: (§2)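 β-Carotene/linoleic acid/Tween-40 emulsion, with chloroform removed, was mixed with compound in ethanol; BHA and ascorbic acid were run at the same concentrations as references. Absorbance was read at 470 nm at t=0 and then every 30 min to 180 min. Results are given as % antioxidant activity, mean ± SD, n = 3.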

[4] = test system: Blood; experiment: Antioxidant activity against copper-induced low density lipoprotein oxidation in human blood assessed as malonoldehyde formation at 25 uM after 2 hrs by thiobarbituric acid method; assay type: functional; how it was run: as §1
[5] = Antioxidant activity assessed as reduction of […]/ferricyanide complex; assay type: functional
How it was run: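 Oyaizu method. Compounds (50 and 100) were incubated in 0.2 M phosphate buffer pH 6.6 with 1% potassium ferricyanide at 50 °C for 20 min. After adding 10% TCA and centrifuging, the supernatant was diluted with water and mixed with 0.1% FeCl3, then A700 was read. Values are means of three independent samples.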

[6] = test system: Blood; experiment: Antioxidant activity against copper-induced low density lipoprotein oxidation in human blood assessed as malonoldehyde formation at 10 uM after 6 hrs by thiobarbituric acid method; assay type: functional; how it was run: as §1
[7] = Antioxidant activity against lipid peroxidation at 25 uM by beta-carotene linoleate method; assay type: functional; how it was run: as §2
[8] = test system: Blood; experiment: Antioxidant activity against copper-induced low density lipoprotein oxidation in human blood assessed as malonoldehyde formation at 25 uM after 6 hrs by thiobarbituric acid method; assay type: functional; how it was run: as §1
[9] = test system: Blood; experiment: Antioxidant activity against copper-induced low density lipoprotein oxidation in human blood assessed as malonoldehyde formation by thiobarbituric acid method; assay type: functional, tissue-based; how it was run: as §1

Compound | IC50 [1] [µM] | Activity [2] [%] | Activity [3] [%] | Activity [4] [%] | Activity [5] | Activity [6] [%] | Activity [7] [%] | Activity [8] [%] | Activity [9] | Activity [1]
COc1ccc(O)c(C(C)(C)C)c1.COc1ccc(O)cc1C(C)(C)C [BUTYLATED HYDROXYANISOLE] | 14.1 |  |  |  |  |  |  |  |  | 
COc1cc(NCCC(=O)N2c3ccccc3C=Cc3ccccc32)ccc1O | 13.9 | 56.13 | 91.3 | 70.41 | Dose-dependent effect | 72.93 | 91.5 | 89.61 |  | 
O=C(CCNc1ccccc1O)N1c2ccccc2C=Cc2ccccc21 | 16.1 |  |  |  | Dose-dependent effect |  |  |  | Active | 
O=C(CCCl)N1c2ccccc2C=Cc2ccccc21 |  | 5.34 |  | 7.43 | inactive | 8.87 |  | 12.43 | inactive | inactive
O=C(CCNc1ccc(O)c([N+](=O)[O-])c1)N1c2ccccc2C=Cc2ccccc21 | 14.8 |  | 90 |  | Dose-dependent effect |  | 88.4 |  | Active | 
O=C(CCNc1cccc(O)c1)N1c2ccccc2C=Cc2ccccc21 | 17.4 |  |  |  | Dose-dependent effect |  |  |  | Active | 
O=C1O[C@H]([C@@H](O)CO)C(O)=C1O [ASCORBIC ACID] | 13.2 |  |  |  |  |  |  |  |  | 
O=C(CCNc1ccc(O)cc1)N1c2ccccc2C=Cc2ccccc21 | 15.3 |  | 88.7 |  | Dose-dependent effect |  | 87.1 |  | Active | 
